The source made the active and inactive calls. The calls are words filed in the database; no cut-off is given here.

The subject of experiment [1] is HUVEC. Description: Effect on ZAK gene expression in serum-starved HUVEC after 24 hrs by microarray analysis relative to control. The experiment is classed as functional, Homo sapiens.
Experiment [2] concerns HUVEC. Nature of the experiment: Effect on PNISR gene expression in serum-starved HUVEC after 6 hrs by microarray analysis relative to control. The experiment is classed as functional, Homo sapiens. The method, boiled down:
(§1)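 Serum-starved confluent HUVEC (pooled from 3–5 donors, passage ≤4) were treated with 2 μM compound or vehicle in 2.5% FBS for 6 h or 24 h, and total RNA was isolated. Hybridization was on Illumina Human-HT12. Data were processed with bgAdjust, vst and rsn normalization. Changes versus DMSO were called by moderated paired t-test at p < 0.05 and |log2 fold change| > 0.5.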

Experiment [3] relates to HUVEC. Nature of the experiment: Effect on ITGA2 gene expression in serum-starved HUVEC after 6 hrs by microarray analysis relative to control. It is filed as functional, Homo sapiens. The method, boiled down: (§2)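 Confluent, serum-starved HUVEC (pooled from 3–5 donors, passage ≤4) treated with 2 μM compound or vehicle with 2.5% FBS for 6 h or 24 h. Total RNA hybridized to Illumina Human-HT12 arrays. Data were background-corrected, vst-transformed and rsn-normalized. Hits called by moderated paired t-test versus DMSO-treated cells, p < 0.05 and log2 fold change >|0.5|.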

The test system of experiment [4] is HUVEC. Nature of the experiment: Effect on MAP1B gene expression in serum-starved HUVEC after 6 hrs by microarray analysis relative to control. It is filed as functional, Homo sapiens. The method, boiled down:
as §1

In experiment [5] the test system is HUVEC. Description: Effect on ITGA2 gene expression in serum-starved HUVEC after 24 hrs by microarray analysis relative to control. The experiment is classed as functional, Homo sapiens. The method, boiled down: as §2
In experiment [6] the test system is HUVEC. Description: Effect on HLA-DRB4 gene expression in serum-starved HUVEC after 6 hrs by microarray analysis relative to control. It is filed as functional, Homo sapiens. The method, boiled down:
as §2

Experiment [7] in a line: Upregulation of MSMO1 gene expression in serum-starved HUVEC at 2 uM after 24 hrs by qRT-PCR analysis. As to conditions: Homo sapiens. The experiment is classed as functional, cell-based. For orientation: In qPCR the cycle at which signal appears reflects the starting amount.
Experiment [8] concerns HUVEC. Nature of the experiment: Effect on TYMP gene expression in serum-starved HUVEC after 6 hrs by microarray analysis relative to control. It is filed as functional, Homo sapiens.
Experiment [9] relates to HUVEC. Description: Effect on CDK1 gene expression in serum-starved HUVEC after 6 hrs by microarray analysis relative to control. It is filed as functional, Homo sapiens. The method, boiled down: (§3)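 Serum-starved confluent HUVEC treated with 2 μM compound or DMSO in 2.5% FBS for 6 h or 24 h; RNA hybridized to Illumina Human-HT12 arrays. Data background-corrected, vst-transformed and rsn-normalized. Differential probes called by moderated paired t-test (limma) at p < 0.05 and log2 fold change >|0.5| vs DMSO.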

Experiment [10] deals with HUVEC. Description: Effect on CD46 gene expression in serum-starved HUVEC after 6 hrs by microarray analysis relative to control. The experiment is classed as functional, Homo sapiens. The method, boiled down: as §3
For experiment [11], the system named is HUVEC. Description: Effect on GPR116 gene expression in serum-starved HUVEC after 6 hrs by microarray analysis relative to control. The experiment is classed as functional, Homo sapiens. The gist of the method: as §2
In experiment [12] the test system is HUVEC. Nature of the experiment: Effect on TGFBI gene expression in serum-starved HUVEC after 24 hrs by microarray analysis relative to control. It is filed as functional, Homo sapiens.
Experiment [13] relates to HUVEC. Description: Effect on KIF4A gene expression in serum-starved HUVEC after 24 hrs by microarray analysis relative to control. The experiment is classed as functional, Homo sapiens. The method, boiled down:
as §1

For experiment [14], the system named is HUVEC. Description: Effect on PODXL gene expression in serum-starved HUVEC after 24 hrs by microarray analysis relative to control. It is filed as functional, Homo sapiens. The gist of the method: as §1
Experiment [15] concerns HUVEC. Nature of the experiment: Effect on CDK1 gene expression in serum-starved HUVEC after 24 hrs by microarray analysis relative to control. The experiment is classed as functional, Homo sapiens. The gist of the method: as §3
For experiment [16], the system named is HUVEC. Description: Effect on DKK1 gene expression in serum-starved HUVEC after 24 hrs by microarray analysis relative to control. It is filed as functional, Homo sapiens. The gist of the method: (§4)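 Confluent serum-starved HUVEC (primary, pooled from 3–5 donors, passage ≤4) treated with 2 μM compound or DMSO vehicle in 2.5% FBS for 6 h or 24 h. Total RNA hybridized to Illumina Human-HT12 arrays, background-corrected, vst-transformed and rsn-normalized. Differential expression versus DMSO by moderated paired t-test (p < 0.05, |log2 fold change| > 0.5).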

In experiment [17] the test system is HUVEC. Description: Effect on CMTM7 gene expression in serum-starved HUVEC after 24 hrs by microarray analysis relative to control. The experiment is classed as functional, Homo sapiens. The method, boiled down: as §4
Experiment [18] has as its system HUVEC. Nature of the experiment: Effect on CXCL16 gene expression in serum-starved HUVEC after 6 hrs by microarray analysis relative to control. It is filed as functional, Homo sapiens. The gist of the method: as §4
Experiment [19] has as its system HUVEC. Nature of the experiment: Effect on ACAT2 gene expression in serum-starved HUVEC after 24 hrs by microarray analysis relative to control. It is filed as functional, Homo sapiens. The method, boiled down:
as §3

Experiment [20] has as its system HUVEC. Description: Effect on ABCA1 gene expression in serum-starved HUVEC after 6 hrs by microarray analysis relative to control. It is filed as functional, Homo sapiens. The gist of the method:
as §4

Experiment [21] has as its system HUVEC. Description: Effect on TM7SF2 gene expression in serum-starved HUVEC after 24 hrs by microarray analysis relative to control. It is filed as functional, Homo sapiens.
In experiment [22] the test system is HUVEC. Nature of the experiment: Effect on ATP1B1 gene expression in serum-starved HUVEC after 6 hrs by microarray analysis relative to control. It is filed as functional, Homo sapiens. The method, boiled down: as §3
In experiment [23] the test system is HUVEC. Nature of the experiment: Effect on CD34 gene expression in serum-starved HUVEC after 24 hrs by microarray analysis relative to control. It is filed as functional, Homo sapiens. The gist of the method: as §4
In experiment [24] the test system is HUVEC. Nature of the experiment: Effect on SQLE gene expression in serum-starved HUVEC after 24 hrs by microarray analysis relative to control. The experiment is classed as functional, Homo sapiens.
Experiment [25] relates to HUVEC. Description: Effect on CYBA gene expression in serum-starved HUVEC after 6 hrs by microarray analysis relative to control. The experiment is classed as functional, Homo sapiens. The gist of the method:
as §4

The nature of experiment [26]: Downregulation of HMOX1 gene expression in serum-starved HUVEC at 2 uM after 24 hrs by qRT-PCR analysis. The following applies: Homo sapiens. It is filed as functional, cell-based. The method, boiled down: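 Serum-starved confluent HUVEC treated with 2 μM compound or vehicle in 2.5% FBS for 24 h. Total RNA isolated and qRT-PCR run in triplicate (95 °C 5 min; 40 cycles of 95 °C 5 s, 58 °C 20 s, 72 °C 5 s), normalized to RPS18S. Fold change vs control, n = 3.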

The subject of experiment [27] is HUVEC. Nature of the experiment: Effect on SMC4 gene expression in serum-starved HUVEC after 6 hrs by microarray analysis relative to control. It is filed as functional, Homo sapiens.
The subject of experiment [28] is HUVEC. Nature of the experiment: Effect on VCAM1 gene expression in serum-starved HUVEC after 6 hrs by microarray analysis relative to control. The experiment is classed as functional, Homo sapiens.
Experiment [29] concerns HUVEC. Nature of the experiment: Effect on HLA-B gene expression in serum-starved HUVEC after 24 hrs by microarray analysis relative to control. The experiment is classed as functional, Homo sapiens. The method, boiled down:
as §2

The test system of experiment [30] is HUVEC. Nature of the experiment: Effect on HLA-DRB4 gene expression in serum-starved HUVEC after 24 hrs by microarray analysis relative to control. The experiment is classed as functional, Homo sapiens.
Experiment [31] concerns HUVEC. Description: Effect on OIP5 gene expression in serum-starved HUVEC after 6 hrs by microarray analysis relative to control. The experiment is classed as functional, Homo sapiens.
For experiment [32], the system named is HUVEC. Description: Effect on RETSAT gene expression in serum-starved HUVEC after 24 hrs by microarray analysis relative to control. It is filed as functional, Homo sapiens.
Experiment [33] concerns HUVEC. Nature of the experiment: Effect on MIR181A2HG gene expression in serum-starved HUVEC after 24 hrs by microarray analysis relative to control. It is filed as functional, Homo sapiens. The gist of the method:
as §1

Experiment [34] has as its system HUVEC. Description: Effect on MIR181A2HG gene expression in serum-starved HUVEC after 6 hrs by microarray analysis relative to control. The experiment is classed as functional, Homo sapiens. The gist of the method: as §1
Experiment [35] deals with HUVEC. Description: Effect on HINT3 gene expression in serum-starved HUVEC after 24 hrs by microarray analysis relative to control. It is filed as functional, Homo sapiens. The method, boiled down: as §2
Experiment [36] concerns HUVEC. Description: Effect on IL10 gene expression in serum-starved HUVEC after 24 hrs by microarray analysis relative to control. The experiment is classed as functional, Homo sapiens. The method, boiled down: as §2
The test system of experiment [37] is HUVEC. Description: Effect on RNA18S5 gene expression in serum-starved HUVEC after 6 hrs by microarray analysis relative to control. The experiment is classed as functional, Homo sapiens.
In experiment [38] the test system is HUVEC. Nature of the experiment: Effect on IL10 gene expression in serum-starved HUVEC after 6 hrs by microarray analysis relative to control. The experiment is classed as functional, Homo sapiens. The method, boiled down:
as §2

As to `COc1ccc(Cn2nc(-c3ccccc3)c3cc(Cl)nc(N4CCNCC4)c32)cc1`, the log2FC is recorded as 0.0198 in the experiment on HUVEC [1], 0.5127 in the experiment on HUVEC [2], 0.5417 with HUVEC [3] and -0.0226 in the experiment on HUVEC [5]. For the same molecule, the “fold change (FC)” value in the experiment with HUVEC [4] is 0.5859.
`COc1ccc(Cn2nc(-c3ccccc3)c3cc(Nc4ccc(N5CCN(C)CC5)cc4)nc(N4CCN(C)CC4)c32)cc1`: the “fold change (FC)” value with HUVEC [6] is given as 0.3506; in the experiment on HUVEC [10], 0.3593; in the experiment on HUVEC [11], 0.1625; in the experiment on HUVEC [16], -0.6899; in the experiment on HUVEC [17], 0.5435; in the experiment with HUVEC [18], 0.5236. For the same molecule, the “fold change (FC)” value is 0.0783 with HUVEC [20]; 0.237 in the experiment with HUVEC [22]; 0.5547 in the experiment with HUVEC [23]; 0.1437 with HUVEC [25]; 0.0208 in the experiment on HUVEC [27]; -0.4214 in the experiment with HUVEC [31]. Besides, the outcome in [7] and in experiment [26] was Active. The log2FC is 0.5089 in the experiment on HUVEC [8]; -0.1173 in the experiment with HUVEC [9]; -0.9058 with HUVEC [12]; -0.5756 in the experiment with HUVEC [13]; 0.6696 with HUVEC [14]; -0.5092 in the experiment on HUVEC [15]. For the same molecule, the log2FC is recorded as 1.8135 with HUVEC [19]; 1.5761 in the experiment on HUVEC [21]; 1.0535 - 1.1624 in the experiment on HUVEC [24]; 0.1271 in the experiment with HUVEC [28]; -0.5811 with HUVEC [29]; -0.7509 with HUVEC [30].
Consider `COc1ccc(Cn2nc(-c3ccccc3)c3cc(Nc4ccc(N5CCN(C)CC5)cc4)nc(N4CCNCC4)c32)cc1`, for which the log2FC in the experiment with HUVEC [32] was -0.5409; in the experiment on HUVEC [33], 0.5287; with HUVEC [34], -0.0835; in the experiment with HUVEC [35], 0.6699; in the experiment with HUVEC [36], 0.5464; in the experiment on HUVEC [37], -0.2889. The molecule further came in with a log2FC in the experiment with HUVEC [38] of 0.4049.
